According to ChEMBL document CHEMBL2046381, “Defining the mechanism of action and enzymatic selectivity of psammaplin A against its epigenetic targets” (J Med Chem, 2012):
pIC50: −log10 of the molar value. Active and inactive are the calls of the source. No cut-off for these calls is given here.

Legend:
A549 = assay: Growth inhibition of human A549 cells after 96 hrs by sulphorhodamine B assay; assay type: functional; conditions: A549, 96 h
How it was run: (§1)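 SRB growth assay; MCF7 and WI38 seeded 4000 cells/well, A549 2000 cells/well, attached overnight, then exposed to freshly made drug solutions (0.1 to 50 μM) for 96 h. Fixed with cold 10% TCA, stained with 0.4% SRB; absorbance at 540 nm as percent of untreated control, IC50 from mean absorbance.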

MCF7 [1] = assay: Growth inhibition of human MCF7 cells after 96 hrs by sulphorhodamine B assay; assay type: functional; conditions: MCF7, 96 h; how it was run: as §1
[2] = Growth inhibition of human WI38 cells after 96 hrs by sulphorhodamine B assay; assay type: cell-based; conditions: WI-38 cells; how it was run: as §1
Histone deacetylase 1 = Histone deacetylase 1 (Homo sapiens, UniProt Q13547); assay: Inhibition of HDAC1 in human MCF7 cells assessed as up-regulation of acetylated histone H3 protein level at 5 uM after 24 hrs by Western blot analysis; assay type: cell-based
How it was run: (§2)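 MCF7 cells (5 × 10^6 per T75 flask) treated 24 h, harvested by trypsinization, lysed in RIPA on ice; 50 μg total protein resolved on 12% SDS-PAGE, transferred to nitrocellulose and probed for histone, acetylated histone, tubulin, acetylated tubulin, p21 and actin. Untreated cells as negative control.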

MCF7 [3] = assay: Inhibition of Class 1 histone deacetylase in human MCF7 cells assessed as up-regulation of p21 protein level at 5 uM after 24 hrs by Western blot analysis; assay type: cell-based; how it was run: as §2
[4] = molecular target: T1, Protein deacetylase HDAC6 (Homo sapiens) (UniProt Q9UBN7); assay: Inhibition of HDAC6 in human MCF7 cells assessed as change in tubulin acetylation level at 5 uM after 24 hrs by Western blot analysis; assay type: cell-based; how it was run: as §2
T1 sequence (whole entry): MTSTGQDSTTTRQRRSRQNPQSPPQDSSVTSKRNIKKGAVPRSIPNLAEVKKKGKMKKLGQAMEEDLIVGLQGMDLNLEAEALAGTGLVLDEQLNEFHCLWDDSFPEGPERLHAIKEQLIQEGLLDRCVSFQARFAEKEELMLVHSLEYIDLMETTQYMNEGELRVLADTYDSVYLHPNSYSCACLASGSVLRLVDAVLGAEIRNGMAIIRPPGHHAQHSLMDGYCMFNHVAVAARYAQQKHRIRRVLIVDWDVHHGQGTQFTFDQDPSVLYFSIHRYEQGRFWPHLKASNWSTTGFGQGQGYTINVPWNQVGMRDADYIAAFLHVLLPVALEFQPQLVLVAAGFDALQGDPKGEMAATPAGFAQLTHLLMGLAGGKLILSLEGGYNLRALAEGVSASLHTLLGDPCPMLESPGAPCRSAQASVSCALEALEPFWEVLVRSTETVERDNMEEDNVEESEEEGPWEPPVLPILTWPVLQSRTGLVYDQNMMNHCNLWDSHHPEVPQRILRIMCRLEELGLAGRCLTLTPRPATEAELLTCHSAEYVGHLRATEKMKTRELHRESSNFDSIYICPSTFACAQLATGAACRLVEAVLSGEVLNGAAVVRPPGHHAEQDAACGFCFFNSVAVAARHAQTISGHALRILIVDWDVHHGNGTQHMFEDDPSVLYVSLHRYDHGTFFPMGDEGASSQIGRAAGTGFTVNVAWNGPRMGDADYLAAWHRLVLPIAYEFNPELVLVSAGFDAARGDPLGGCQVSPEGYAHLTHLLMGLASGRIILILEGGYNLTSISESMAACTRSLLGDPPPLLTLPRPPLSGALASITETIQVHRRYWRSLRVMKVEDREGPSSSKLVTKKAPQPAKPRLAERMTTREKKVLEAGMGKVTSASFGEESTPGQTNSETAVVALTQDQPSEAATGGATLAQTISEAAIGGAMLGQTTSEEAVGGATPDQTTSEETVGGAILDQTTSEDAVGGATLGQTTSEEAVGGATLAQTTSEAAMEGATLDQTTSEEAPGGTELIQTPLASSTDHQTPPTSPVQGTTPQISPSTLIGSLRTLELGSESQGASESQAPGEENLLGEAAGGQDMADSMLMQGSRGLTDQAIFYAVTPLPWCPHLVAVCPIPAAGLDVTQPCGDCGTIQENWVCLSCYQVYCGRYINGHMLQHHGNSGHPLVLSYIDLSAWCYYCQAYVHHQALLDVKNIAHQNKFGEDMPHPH

Bacteria [5] = assay: Inhibition of bacterial DNA cytosine-C5 methyltransferase, M.SssI at 50 uM
How it was run: (§3)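 One unit M.SssI with 1 μg bacteriophage λ DNA in NEBuffer2 (pH 7.9, 1 mM DTT) plus 160 μM SAM, ±inhibitor, 2 h at 37 °C; heat-inactivated 65 °C 20 min. Methylation read by BstUI digestion (10 units, 1 h 60 °C) and 1.5% agarose gel electrophoresis; run four times with positive and negative controls.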

Bacteria [6] = assay: Inhibition of bacterial DNA cytosine-C5 methyltransferase, M.SssI at 5 uM; how it was run: as §3
[7] = Inhibition of HDAC in cell extract based assay
[8] = molecular target: DNA (cytosine-5)-methyltransferase 1 (Homo sapiens, UniProt P26358); assay: Inhibition of semi-purified DNMT1
DNA (cytosine-5)-methyltransferase 1, sequence (P26358 whole entry): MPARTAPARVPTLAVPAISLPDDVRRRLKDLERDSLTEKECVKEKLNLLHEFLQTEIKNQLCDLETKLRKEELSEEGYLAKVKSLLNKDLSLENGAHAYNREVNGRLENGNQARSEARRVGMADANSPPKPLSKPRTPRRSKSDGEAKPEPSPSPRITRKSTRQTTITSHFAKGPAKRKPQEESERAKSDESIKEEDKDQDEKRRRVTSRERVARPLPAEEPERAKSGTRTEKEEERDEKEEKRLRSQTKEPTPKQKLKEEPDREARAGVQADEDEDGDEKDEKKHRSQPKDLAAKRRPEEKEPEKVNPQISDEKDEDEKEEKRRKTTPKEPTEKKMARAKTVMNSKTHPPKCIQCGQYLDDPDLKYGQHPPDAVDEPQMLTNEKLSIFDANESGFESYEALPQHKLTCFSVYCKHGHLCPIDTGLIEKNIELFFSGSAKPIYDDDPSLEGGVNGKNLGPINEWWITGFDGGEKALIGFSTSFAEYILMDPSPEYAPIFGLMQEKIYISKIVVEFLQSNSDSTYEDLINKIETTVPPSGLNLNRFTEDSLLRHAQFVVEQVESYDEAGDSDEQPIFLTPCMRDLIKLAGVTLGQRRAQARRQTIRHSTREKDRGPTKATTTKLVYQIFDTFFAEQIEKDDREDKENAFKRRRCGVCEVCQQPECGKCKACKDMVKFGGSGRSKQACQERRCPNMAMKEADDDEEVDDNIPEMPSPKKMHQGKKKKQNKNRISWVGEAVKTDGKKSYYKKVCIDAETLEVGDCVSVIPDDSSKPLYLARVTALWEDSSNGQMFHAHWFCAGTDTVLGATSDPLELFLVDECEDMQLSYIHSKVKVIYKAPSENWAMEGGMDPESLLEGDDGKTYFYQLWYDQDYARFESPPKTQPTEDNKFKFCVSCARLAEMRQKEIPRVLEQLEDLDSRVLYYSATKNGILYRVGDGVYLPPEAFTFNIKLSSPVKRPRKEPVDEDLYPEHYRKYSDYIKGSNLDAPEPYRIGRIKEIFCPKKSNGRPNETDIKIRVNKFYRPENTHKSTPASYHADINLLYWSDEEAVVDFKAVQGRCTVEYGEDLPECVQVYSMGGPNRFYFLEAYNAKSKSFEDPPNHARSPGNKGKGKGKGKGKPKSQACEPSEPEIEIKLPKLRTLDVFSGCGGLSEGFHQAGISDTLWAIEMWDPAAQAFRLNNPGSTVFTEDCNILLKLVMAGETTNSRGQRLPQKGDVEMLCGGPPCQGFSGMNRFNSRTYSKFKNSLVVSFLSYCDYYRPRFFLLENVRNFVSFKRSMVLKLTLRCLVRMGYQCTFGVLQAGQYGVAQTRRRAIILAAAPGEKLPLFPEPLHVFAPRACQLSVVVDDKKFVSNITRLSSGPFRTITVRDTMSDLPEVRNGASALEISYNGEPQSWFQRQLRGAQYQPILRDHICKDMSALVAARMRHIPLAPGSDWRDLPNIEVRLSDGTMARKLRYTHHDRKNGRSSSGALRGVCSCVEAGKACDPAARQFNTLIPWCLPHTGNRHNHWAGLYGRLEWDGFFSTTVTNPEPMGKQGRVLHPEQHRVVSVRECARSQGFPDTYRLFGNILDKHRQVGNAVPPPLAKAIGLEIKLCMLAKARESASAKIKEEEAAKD

Histone deacetylase 1, sequence (Q13547 whole entry): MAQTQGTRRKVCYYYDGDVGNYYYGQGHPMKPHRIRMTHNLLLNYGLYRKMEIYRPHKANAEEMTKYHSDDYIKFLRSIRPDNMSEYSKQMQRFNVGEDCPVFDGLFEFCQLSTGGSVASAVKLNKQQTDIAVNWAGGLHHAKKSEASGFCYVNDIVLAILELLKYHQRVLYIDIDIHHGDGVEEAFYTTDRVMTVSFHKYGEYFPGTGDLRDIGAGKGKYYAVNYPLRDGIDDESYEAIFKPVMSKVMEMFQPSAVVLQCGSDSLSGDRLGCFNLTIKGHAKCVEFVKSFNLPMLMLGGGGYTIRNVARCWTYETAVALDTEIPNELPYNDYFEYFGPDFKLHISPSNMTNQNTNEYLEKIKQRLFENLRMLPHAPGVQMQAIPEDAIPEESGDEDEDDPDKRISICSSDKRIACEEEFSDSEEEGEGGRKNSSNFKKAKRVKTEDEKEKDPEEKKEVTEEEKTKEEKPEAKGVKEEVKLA

Question: Which GI50 (A549) does the source give for `O=C(NCCSSCCNC(=O)/C(Cc1ccc(O)c(Br)c1)=N/O)/C(Cc1ccc(O)c(Br)c1)=N/O` [PSAMMAPLIN A] here?
Answer: 7500 nM

Question: And the GI50 (MCF7 [1])?
Answer: 1270 nM

Question: And the GI50 at 96 h [2]?
Answer: 3440 nM

Question: What about the inhibition (Histone deacetylase 1) of the same compound?
Answer: Active

Question: What about the inhibition (MCF7 [3]) of the same compound?
Answer: Active

Question: And the inhibition [4]?
Answer: inactive

Question: What about the inhibition (Bacteria [5]) of the same compound?
Answer: Active

Question: And the inhibition (Bacteria [6])?
Answer: Active

Question: And the pIC50 [7]?
Answer: 8.38

Question: And the pIC50 [8]?
Answer: 7.73
